ChEMBL document CHEMBL1130202, “Biologically active heteroarotinoids exhibiting anticancer activity and decreased toxicity” (J Med Chem, 1997)

System: CC-B
Test: Relative transcriptional activation activity relative to t-RA
Assay type: functional, Homo sapiens
In short: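 CC-B reporter cells (CC-1 cervical line carrying a CAT gene under a RARE with a tk promoter) were seeded at 4×10^5 cells/well in MEM with nonessential amino acids, pyruvate and 10% FBS, the serum lots having negligible t-RA by HPLC. Triplicate cultures were screened at 10^-6 M with 0.1% DMSO final. After 48 h, CAT activity ([3H]acetyl-CoA) per mg protein was taken as treated/control and expressed relative to t-RA. Average of three experiments.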

SMILES: C/C(=C\c1ccc(C(=O)O)cc1)c1ccc2c(c1)C(C)(C)CS2
- Relative activity: 56

SMILES: CC(/C=C/C=C(\C)c1ccc2c(c1)C(C)(C)CS2)=C\C(=O)O
- Relative activity: 50

SMILES: COC(=O)c1ccc(C(=O)Oc2c(C)cc3c(c2C)C(C)(C)CC(=O)O3)cc1
- Relative activity: 29

SMILES: C/C(=C\c1ccc(C(=O)O)cc1)c1ccc2c(c1)C(C)(C)CO2
- Relative activity: 46

SMILES: CCOC(=O)c1ccc(/C=C(\C)c2ccc3c(c2)CC[C@@H](CC)[S+]3[O-])cc1 (stereo partly specified)
- Relative activity: 35.8

SMILES: CC1(C)CCOc2ccc(C(=O)Oc3ccc(/C=N\N=C(/N)S)cc3)cc21
- Relative activity: 33

SMILES: CCOC(=O)c1ccc(OC(=O)c2ccc3c(c2)C(C)(C)CCN3C)cc1
- Relative activity: 54

SMILES: CCOC(=O)c1ccc(OC(=O)c2ccc3c(c2)C(C)(C)CCO3)cc1
- Relative activity: 40

SMILES: CCOC(=O)c1ccc(/C=C(\C)c2ccc3c(c2)C(C)(C)CCS3)cc1
- Relative activity: 51

SMILES: CCOC(=O)c1ccc(/C=C(\C)c2ccc3c(c2)C(C)(C)CCO3)cc1
- Relative activity: 35.7

SMILES: CCCCCCCCC1CCc2cc(/C(C)=C/c3ccc(C(=O)OCC)cc3)ccc2S1 (stereo unspecified)
- Relative activity: 43
